Measurements: ChEMBL document CHEMBL3351398, “Discovery of a Potent and Selective DGAT1 Inhibitor with a Piperidinyl-oxy-cyclohexanecarboxylic Acid Moiety” (ACS Med Chem Lett, 2014)
≈ marks a conversion by molar mass, not a printed value.

What was measured:
Salmonella typhimurium [1] = assay: Induction of mutagenicity in Salmonella typhimurium TA98 assessed as increase in number of revertants in absence of metabolic activation; assay type: toxicity, organism-based; conditions: salmonella enterica subsp. enterica serovar typhimurium
How it was run: (§1)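 Microbial reverse-mutation (Ames) test in strains TA1535, TA98 and TA100, with and without metabolic activation. The concentration range was 30 to 5000 μg/plate. A positive call required a 2-fold or greater increase in revertants relative to the solvent control.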

[2] = Unbound fraction in mouse plasma; assay type: ADME, cell-free
[3] = Oral bioavailability in Sprague-Dawley rat at 2 mg/kg; assay type: ADME, organism-based; conditions: in vivo
[4] = Half life in Sprague-Dawley rat at 1 mg/kg, iv or 2 mg/kg, po; assay type: ADME, organism-based; conditions: in vivo
[5] = Drug level in adipose fat of C57BL/6 mouse assessed as cis-4-((1-(5-(5-(trifluoromethyl)-1H-benzo[d]imidazol-2-yl)pyridin-2-yl)piperidin-4-yl)oxy)cyclohexanecarboxylic acid level at 10 mg/kg, po after 3 hrs; assay type: ADME, organism-based, Adipose tissue; design: dose 10 mg/kg, route oral; conditions: in vivo, read-out: Drug uptake
How it was run: (§2)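 Tissue distribution in C57BL/6 mice. A single oral dose of 10 mg/kg was given as a solution in EtOH/PEG400/water (10:50:40). Parent and its cis isomer were both measured, in μM, in plasma, liver, small intestine, adipose fat and skin at 3 h and 24 h.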

[6] = Drug level in small intestine of C57BL/6 mouse at 10 mg/kg, po after 24 hrs; assay type: ADME, organism-based; design: dose 10 mg/kg, route oral; conditions: read-out: Drug uptake; how it was run: as §2
[7] = Drug level in skin of C57BL/6 mouse at 10 mg/kg, po after 24 hrs; assay type: ADME, organism-based, Zone of skin; design: dose 10 mg/kg, route oral; conditions: read-out: Drug uptake; how it was run: as §2
Intestine [8] = assay: Drug level in small intestine of C57BL/6 mouse assessed as cis-4-((1-(5-(5-(trifluoromethyl)-1H-benzo[d]imidazol-2-yl)pyridin-2-yl)piperidin-4-yl)oxy)cyclohexanecarboxylic acid level at 10 mg/kg, po after 24 hrs; assay type: ADME, organism-based; design: dose 10 mg/kg, route oral; conditions: in vivo, read-out: Drug uptake; how it was run: as §2
[9] = Volume of distribution at steady state in Beagle dog at 1 mg/kg, iv or 4 mg/kg, po; assay type: ADME, organism-based, Canis lupus familiaris; conditions: in vivo, read-out: Vdss
How it was run: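 Beagle dogs were dosed 1 mg/kg iv as a solution in 30% captisol (pH 8) and 4 mg/kg po in methylcellulose. Pharmacokinetic parameters were derived from these dosings.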

[10] = Drug level in small intestine of C57BL/6 mouse at 10 mg/kg, po after 3 hrs; assay type: ADME, organism-based; design: dose 10 mg/kg, route oral; conditions: read-out: Drug uptake; how it was run: as §2
Salmonella typhimurium [11] = assay: Induction of mutagenicity in Salmonella typhimurium TA100 assessed as increase in number of revertants in absence of metabolic activation; assay type: toxicity, organism-based; conditions: salmonella enterica subsp. enterica serovar typhimurium; how it was run: as §1
[12] = Solubility in PBS buffer at pH 7; assay type: physicochemical
How it was run: (§3)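 High-throughput solubility test in PBS buffer at pH 2 and at pH 7. Free form and salt forms (TFA, formate, ammonium) were tested separately.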

[13] = Drug level in adipose fat of C57BL/6 mouse assessed as cis-4-((1-(5-(5-(trifluoromethyl)-1H-benzo[d]imidazol-2-yl)pyridin-2-yl)piperidin-4-yl)oxy)cyclohexanecarboxylic acid level at 10 mg/kg, po after 24 hrs; assay type: ADME, organism-based, Adipose tissue; design: dose 10 mg/kg, route oral; conditions: in vivo, read-out: Drug uptake; how it was run: as §2
[14] = biological target: T1, Diacylglycerol O-acyltransferase 1 (Homo sapiens, UniProt O75907); assay: Inhibition of human DGAT1
T1 sequence (O75907 whole entry): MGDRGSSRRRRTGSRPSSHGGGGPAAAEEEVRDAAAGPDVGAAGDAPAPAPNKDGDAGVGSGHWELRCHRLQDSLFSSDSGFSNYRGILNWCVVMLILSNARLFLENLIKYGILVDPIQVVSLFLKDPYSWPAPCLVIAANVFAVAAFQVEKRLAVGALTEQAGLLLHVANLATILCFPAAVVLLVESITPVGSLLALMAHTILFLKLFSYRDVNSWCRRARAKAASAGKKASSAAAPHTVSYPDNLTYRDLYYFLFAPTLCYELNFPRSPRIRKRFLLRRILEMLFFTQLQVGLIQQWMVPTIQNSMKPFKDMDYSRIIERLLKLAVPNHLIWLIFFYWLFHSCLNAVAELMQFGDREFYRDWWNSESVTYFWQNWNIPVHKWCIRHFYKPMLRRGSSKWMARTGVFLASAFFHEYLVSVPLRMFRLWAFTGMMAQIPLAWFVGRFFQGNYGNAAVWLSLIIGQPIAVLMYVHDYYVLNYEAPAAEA

Adenosine receptor A2a = Adenosine receptor A2a (Homo sapiens, UniProt P29274); assay: Binding affinity to human A2A receptor
Chain of Adenosine receptor A2a (P29274 whole entry): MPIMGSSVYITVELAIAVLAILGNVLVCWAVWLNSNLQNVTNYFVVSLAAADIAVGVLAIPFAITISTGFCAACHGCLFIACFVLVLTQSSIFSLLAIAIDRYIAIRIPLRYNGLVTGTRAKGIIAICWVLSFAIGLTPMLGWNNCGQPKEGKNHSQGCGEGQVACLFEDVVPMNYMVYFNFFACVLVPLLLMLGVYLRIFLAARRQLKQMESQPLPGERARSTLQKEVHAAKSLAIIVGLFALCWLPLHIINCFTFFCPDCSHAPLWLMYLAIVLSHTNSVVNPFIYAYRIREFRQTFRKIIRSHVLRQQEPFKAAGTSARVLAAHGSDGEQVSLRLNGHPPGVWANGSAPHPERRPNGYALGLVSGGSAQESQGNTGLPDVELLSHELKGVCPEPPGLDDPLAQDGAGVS
How it was run: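 Recombinant human A2A receptor was tested in an in-house radioligand competition binding assay. The value is reported as Ki.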

[15] = biological target: Voltage-gated inwardly rectifying potassium channel KCNH2 (Homo sapiens, UniProt Q12809); assay: Displacement of radiolabeled MK499 from human ERG
Chain of Voltage-gated inwardly rectifying potassium channel KCNH2 (Q12809 whole entry): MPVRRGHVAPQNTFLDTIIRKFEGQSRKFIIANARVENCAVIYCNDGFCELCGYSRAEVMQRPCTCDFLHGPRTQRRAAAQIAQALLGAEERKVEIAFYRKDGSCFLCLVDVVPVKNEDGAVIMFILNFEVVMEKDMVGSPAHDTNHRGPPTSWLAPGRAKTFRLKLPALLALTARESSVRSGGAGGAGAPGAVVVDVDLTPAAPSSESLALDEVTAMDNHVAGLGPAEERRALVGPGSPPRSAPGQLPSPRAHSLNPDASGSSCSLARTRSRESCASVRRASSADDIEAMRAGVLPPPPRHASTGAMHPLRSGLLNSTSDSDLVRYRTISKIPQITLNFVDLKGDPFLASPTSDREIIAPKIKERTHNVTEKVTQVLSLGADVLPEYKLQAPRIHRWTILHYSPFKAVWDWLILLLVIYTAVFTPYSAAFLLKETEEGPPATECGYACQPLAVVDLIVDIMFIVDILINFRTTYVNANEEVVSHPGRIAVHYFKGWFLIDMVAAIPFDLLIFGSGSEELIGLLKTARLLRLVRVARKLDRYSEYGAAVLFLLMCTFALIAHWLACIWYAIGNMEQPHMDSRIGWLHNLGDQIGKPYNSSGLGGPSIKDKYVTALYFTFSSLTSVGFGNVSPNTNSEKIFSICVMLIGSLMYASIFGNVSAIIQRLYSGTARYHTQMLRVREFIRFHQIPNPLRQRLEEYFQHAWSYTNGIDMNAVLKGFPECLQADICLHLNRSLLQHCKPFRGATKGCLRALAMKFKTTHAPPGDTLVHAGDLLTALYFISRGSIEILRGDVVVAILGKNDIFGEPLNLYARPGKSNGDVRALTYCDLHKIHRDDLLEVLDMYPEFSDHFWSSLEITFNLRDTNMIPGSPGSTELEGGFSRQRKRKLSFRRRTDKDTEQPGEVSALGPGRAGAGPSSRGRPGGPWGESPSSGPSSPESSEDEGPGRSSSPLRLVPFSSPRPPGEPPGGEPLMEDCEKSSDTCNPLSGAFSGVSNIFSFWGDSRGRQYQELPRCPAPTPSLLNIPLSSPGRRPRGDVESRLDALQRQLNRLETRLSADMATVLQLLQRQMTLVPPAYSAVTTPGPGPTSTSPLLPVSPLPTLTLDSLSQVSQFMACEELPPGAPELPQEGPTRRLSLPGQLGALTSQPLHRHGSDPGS
How it was run: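 hERG off-target activity was measured in a competitive binding assay against radiolabeled MK-499. The value is reported as Ki.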

[16] = AUC in Beagle dog at 4 mg/kg, po; assay type: ADME, organism-based, Canis lupus familiaris; design: dose 4 mg/kg, route oral; conditions: plasma
How it was run: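 Single-dose pharmacokinetics. Beagle dogs were dosed at 1 mg/kg iv as a solution in 30% captisol (pH 8) and at 4 mg/kg po in 0.5 methylcellulose.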

Salmonella typhimurium [17] = assay: Induction of mutagenicity in Salmonella typhimurium TA1535 assessed as increase in number of revertants in absence of metabolic activation; assay type: toxicity, organism-based; conditions: salmonella enterica subsp. enterica serovar typhimurium; how it was run: as §1
Liver = assay: Drug level in liver of C57BL/6 mouse assessed as cis-4-((1-(5-(5-(trifluoromethyl)-1H-benzo[d]imidazol-2-yl)pyridin-2-yl)piperidin-4-yl)oxy)cyclohexanecarboxylic acid level at 10 mg/kg, po after 24 hrs; assay type: ADME, organism-based; design: dose 10 mg/kg, route oral; conditions: in vivo, read-out: Drug uptake; how it was run: as §2
Plasma = assay: Drug level in plasma of C57BL/6 mouse assessed as cis-4-((1-(5-(5-(trifluoromethyl)-1H-benzo[d]imidazol-2-yl)pyridin-2-yl)piperidin-4-yl)oxy)cyclohexanecarboxylic acid level at 10 mg/kg, po after 3 hrs; assay type: ADME, organism-based; design: dose 10 mg/kg, route oral; conditions: in vivo; how it was run: as §2
Mus musculus = assay: Inhibition of plasma triglyceride accumulation in mouse at 10 mg/kg, po dosed 2 hrs before lipid challenge and measured at 18 hrs by lipid tolerance test; assay type: functional
How it was run: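 Mouse lipid tolerance test measuring plasma triglyceride excursion. Dosing was 10 mpk oral, with triglyceride reduction read at 18 h.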

[18] = Solubility in PBS buffer at pH 2; assay type: physicochemical; how it was run: as §3
Intestine [19] = assay: Drug level in small intestine of C57BL/6 mouse assessed as cis-4-((1-(5-(5-(trifluoromethyl)-1H-benzo[d]imidazol-2-yl)pyridin-2-yl)piperidin-4-yl)oxy)cyclohexanecarboxylic acid level at 10 mg/kg, po after 3 hrs; assay type: ADME, organism-based; design: dose 10 mg/kg, route oral; conditions: in vivo, read-out: Drug uptake; how it was run: as §2
[20] = Clearance in Sprague-Dawley rat at 1 mg/kg, iv or 2 mg/kg, po; assay type: ADME, organism-based; conditions: in vivo
[21] = Drug level in liver of C57BL/6 mouse at 10 mg/kg, po after 3 hrs; assay type: ADME, organism-based; design: dose 10 mg/kg, route oral; conditions: read-out: Drug uptake; how it was run: as §2
[22] = Drug level in liver of C57BL/6 mouse at 10 mg/kg, po after 24 hrs; assay type: ADME, organism-based; design: dose 10 mg/kg, route oral; conditions: read-out: Drug uptake; how it was run: as §2
Salmonella typhimurium [23] = assay: Induction of mutagenicity in Salmonella typhimurium TA98 assessed as increase in number of revertants in presence of metabolic activation; assay type: toxicity, organism-based; conditions: salmonella enterica subsp. enterica serovar typhimurium; how it was run: as §1
Salmonella typhimurium [24] = assay: Induction of mutagenicity in Salmonella typhimurium TA1535 assessed as increase in number of revertants in presence of metabolic activation; assay type: toxicity, organism-based; conditions: salmonella enterica subsp. enterica serovar typhimurium; how it was run: as §1
[25] = Unbound fraction in human plasma; assay type: ADME, cell-free
[26] = AUC in Sprague-Dawley rat at 2 mg/kg, po; assay type: ADME, organism-based; design: dose 2 mg/kg, route oral; conditions: plasma

fraction unbound [2]: 0.078
bioavailability [3]: 8%
half-life [4]: 54.6 min
concentration [5]: 21 nM
concentration at 24 h [6]: 711 nM
concentration at 24 h [7]: 167 nM
concentration (Intestine [8]): 76 nM
Vd [9]: 4.54 L/kg
concentration at 3 h [10]: 36600 nM
solubility [12]: 153 µM (≈ 74.7 µg/mL)
concentration [13]: < 10 nM
IC50 [14]: 0.0039 µM
Ki (Adenosine receptor A2a): 4.6 µM
AUC [16]: 1.94 µM·h
concentration (Liver): 672 nM
concentration (Plasma): 54 nM
solubility [18]: 167 µM (≈ 81.6 µg/mL)
concentration (Intestine [19]): 5030 nM
clearance [20]: 5.82 mL/min/kg
concentration at 3 h [21]: 21600 nM
concentration at 24 h [22]: 4020 nM
fraction unbound [25]: 0.09
AUC [26]: 1 µM·h
SMILES: O=C(O)[C@H]1CC[C@H](OC2CCN(c3ccc(-c4nc5cc(C(F)(F)F)ccc5[nH]4)cn3)CC2)CC1
Activity (Salmonella typhimurium [1]): Non-toxic
Activity (Salmonella typhimurium [11]): Non-toxic
Ki [15]: 10 µM
Activity (Salmonella typhimurium [17]): Non-toxic
inhibition in vivo at 10 mg/kg (Mus musculus): 89%
Activity (Salmonella typhimurium [23]): Non-toxic
Activity (Salmonella typhimurium [24]): Non-toxic
